Compounds with a hit are over-represented: about 1.8% of the library has one in this group of screens.
CXCR6 inh: CXCR6 (human) receptor inhibition; inhibition, % at 20 µM; AID 602244; CHO-K1 PathHunter CXCR6 beta-arrestin, luminescence; 360,000 compounds, 0.36% hits; O00574; in the data active means inhibition above about 34%, passing the limit was not always enough;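 further: antagonist mode with CXCL16 agonist at 10 nM final; 0% = 10 nM CXCL16 with DMSO and 100% = unstimulated wells without agonist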
B2AR ag: activates human beta-2 adrenergic receptor causing internalization; P07550; Am2.2-beta2AR cells, FAP receptor internalization, flow cytometry; response, % (no concentration beside the values); 340,000 compounds, 0.43% hits;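 active means response above a set limit, near 3 SD of response in nonfluorescent compounds, cut at about 42% in these data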
EBI2 antag: blocks human EBI2 receptor beta-arrestin signaling. P32249. EBI2 beta-arrestin recruitment, luminescence, 7a,25-OHC stimulated. inhibition, % at 5 µM. 360,000 compounds, 0.81% hits; in the data active means inhibition above about 38%;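 further: enzyme fragment complementation signal reports receptor beta-arrestin coupling in cells; 0% = agonist plus DMSO wells and 100% = wells without agonist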
APJ antag: antagonists of human APJ apelin receptor; AID 2521; 330,000 compounds, 0.32% hits; CHO-K1 APJ beta-arrestin complementation, luminescence; inhibition, % at 20 µM; P35414;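 active means inhibition above about 40% at 20 µM, limit read from the data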;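 further: cells challenged with 10 nM apelin-13 agonist together with compound; plate controls were apelin-13 plus DMSO wells for no effect and DMSO wells lacking apelin-13 for full effect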
Target sequence (P35414 whole entry, looked up): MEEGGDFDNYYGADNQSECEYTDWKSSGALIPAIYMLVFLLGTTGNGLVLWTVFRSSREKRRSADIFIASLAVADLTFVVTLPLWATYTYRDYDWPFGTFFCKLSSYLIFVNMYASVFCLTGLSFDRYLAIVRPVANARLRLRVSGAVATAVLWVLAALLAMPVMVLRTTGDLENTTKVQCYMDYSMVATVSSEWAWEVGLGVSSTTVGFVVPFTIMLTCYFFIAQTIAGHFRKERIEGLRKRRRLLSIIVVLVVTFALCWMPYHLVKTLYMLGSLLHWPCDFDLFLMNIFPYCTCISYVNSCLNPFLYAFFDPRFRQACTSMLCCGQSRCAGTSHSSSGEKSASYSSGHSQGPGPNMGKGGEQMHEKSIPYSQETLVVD
APJ agonist: agonists of human APJ apelin receptor; CHO-K1 APJ PathHunter beta-arrestin, luminescence; 0% DMSO wells, 100% apelin; 330,000 compounds, 0.11% hits; AID 2520; activation, % at 20 µM; P35414;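 active means activation more than six SD over the plate average, tested at 20 µM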;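 further: 0% = DMSO alone and 100% = apelin-13 at 10 nM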
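Test system – PathHunter CHO-K1 APJ (AGTRL-1) beta-arrestin reporter cells · Input – 1000 cells/well · Compound – single test compound dose, 20 µM final, 1% DMSO · Times – compound stimulation 90 min at 25 °C, detection 60 min · Technique – beta-gal luminescence · Read-out basis – APJ–arrestin association signal · Control set – negative DMSO alone, positive Apelin-13 at 10 nM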
CCR6 antagonist: CCR6 (human) receptor antagonism | CHO-K1 CCR6 PathHunter beta-arrestin, luminescence, CCL20-stimulated | inhibition, % at 20 µM | P51684 | 340,000 compounds, 0.49% hits;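 active means compounds whose inhibition of the agonist-driven luminescence signal at 20 µM reaches about 50%, limit read from the data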;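 further: cells stimulated with CCL20 at 14 nM final; plate controls were DMSO with CCL20 for no effect and DMSO without agonist for full effect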
APJ ag conf: APJ receptor agonism confirmation; activation, % at 20 µM; CHO-K1 APJ PathHunter beta-arrestin, luminescence; shares compounds with APJ agonist; 310 compounds, 10% hits;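 active means activation above 40%, taking the highest of four retests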;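 further: plate controls were DMSO wells for no effect and apelin-13 at 10 nM for full effect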
An asterisk follows results filed as active; nt = no result shown.

SMILES	CXCR6 inh	B2AR ag	EBI2 antag	APJ antag	APJ agonist	CCR6 antagonist	APJ ag conf
CCOC(=O)c1cn(CC(=O)Nc2cccc(Cl)c2C)nn1	-11.9	3.6	0.1	4.6	4.0	12.6	nt
Cc1ccc(S(=O)(=O)NCc2ccc(C(=O)N3CCN(c4ccc([N+](=O)[O-])cc4)CC3)cc2)cc1	-10.5	-3.7	-33.7	-18.4	19.0*	3.0	18.6
COc1ccc(C(=O)N/C(=C\c2cn(S(=O)(=O)N(C)C)c3ccccc23)C(=O)N2CCCC2)cc1	3.1	nt	6.7	nt	nt	nt	nt
Cc1cccc(NC(=S)NC(=O)CCc2ccccc2)c1	-19.0	1.7	14.7	-82.3	19.2*	-35.2	25.4
CCN1CCN(CCNC(=O)c2cc(Cl)c(NC(=O)C3=C(C)OCCS3)cc2OC)CC1	5.1	-8.8	7.0	-13.4	23.9*	-6.6	2.3
O=[N+]([O-])c1ccc(Sc2ncccn2)c([N+](=O)[O-])c1	-18.5	-0.6	-66.8	-43.6	7.8	-15.0	nt
CCCCCN=C(N)N/N=C/c1c[nH]c2ccc(OC)cc12	27.3	47.1*	4.5	-20.5	35.0*	54.5*	38.8
O=C(Nc1nc(-c2cccs2)cs1)c1cccc(S(=O)(=O)N2CCCCCC2)c1	5.9	2.2	17.2	19.6	-4.0	12.3	nt
Cc1ccc2[nH]c(CNC(=O)c3ccc(F)cc3)cc2c1	-2.0	-4.9	-0.7	4.1	-1.4	-7.3	nt
Cc1cc(C)c(C(=O)C(C)OC(=O)c2ccccn2)cc1C (centres undefined)	-5.7	3.1	-6.8	11.2	10.9	-3.6	nt
COc1cccc(Nc2nc(NCC3CCCO3)c3ccccc3n2)c1 (centres undefined)	-8.4	20.0	-14.0	-11.8	14.3*	1.4	10.1
C=CCn1c(SCC(=O)N2CCN(c3ccccc3)CC2)nc2c([nH]c3ccccc32)c1=O	1.9	4.5	-4.7	-17.0	65.2*	-0.1	11.2
N#Cc1ccccc1NC(=O)CSc1nnc(-c2ccncc2)o1	-7.0	-10.8	-4.7	2.1	-2.9	-10.1	nt
CC1CCN(CCNC(=O)c2ccc3c(=O)n(Cc4ccc(Cl)cc4)c(=S)[nH]c3c2)CC1	0.9	11.6	-0.7	0.2	33.0*	-4.7	9.0
CN(CC(=O)Nc1ccc(Cl)cc1)C(=O)CNC(=O)c1cccs1	16.8	-2.6	-3.1	-1.7	-0.7	11.3	nt
CC1=CC(=O)C(C(C)C)=C/C1=N/OS(=O)(=O)c1ccccc1	-2.9	29.6	-44.1	-34.6	184.6*	7.3	77.7*
O=C(Nc1ccc(-c2csc(Nc3ccccc3)n2)cc1)c1cc([N+](=O)[O-])cc(C(F)(F)F)c1	-1.3	-0.3	-17.3	-143.7	10.4	9.0	nt
COc1cc(C(=O)NCCOc2cc(C)ccc2C(C)C)cc(OC)c1OC	-11.2	-9.1	-4.9	5.9	-4.2	16.1	nt
CCN(CC(=O)Nc1ccc(NC(C)=O)cc1)C(=O)c1oc2c(ccc3ccccc32)c1C	-14.0	-1.5	-11.1	-14.7	22.2*	-19.1	11.0
Cc1ccc(-n2nnc3c(=O)oc4ccccc4c32)cc1	23.8	13.2	-19.3	-28.1	32.3*	-14.5	36.7
CCO[C@@H]1OC(C(=O)N2CCN(Cc3ccc4c(c3)OCO4)CC2)=C[C@H](c2ccc(C(F)(F)F)cc2)[C@H]1CCCO	25.8	-1.1	17.3	-46.3	-6.7	38.5	nt
COc1ccc(-c2cc(-c3nc4ccccn4c3NCc3ccccc3)ccc2OC)cc1	15.7	66.0*	-132.4	-28.5	23.1*	6.7	5.4
CC(C)(C)OC(=O)N1CCCN(C(=O)c2ccc(Cl)cc2)CC1	-14.1	-1.5	-0.7	13.1	-1.6	9.2	nt
C=CCn1c(=O)c2c(nc(-n3nc(C)cc3C)n2C)n(C)c1=O	16.6	-1.8	-7.3	-12.0	-3.0	12.6	nt
O=[N+]([O-])c1cccc(-c2nc(-c3cccs3)c(-c3cccs3)[nH]2)c1	-6.2	-3.9	-0.6	11.2	-1.9	18.0	nt
CCSc1ccc(/C(N)=N/OC(=O)c2cccs2)cn1	-43.2	-12.6	-18.1	-167.9	43.5*	-32.4	10.5
Nc1c(C(O)(C(F)(F)F)C(F)(F)F)cc(C(O)(C(F)(F)F)C(F)(F)F)c2ccccc12	4.3	9.1	-21.4	-9.3	49.9*	6.1	37.1

Screening results deposited in PubChem BioAssay by several laboratories.
